Each block holds one compound with its values, some of them ahead of it. Peptide text beside a SMILES is read from it. * marks the point of attachment. pNA = O=[N+]([O-])c1ccc(N*)cc1
Columns and labels:
[1] = system: Dengue virus; experiment: Inhibition of DENV2 NS2B-NS3 protease assessed as residual activity at 200 uM using Benzoyl-Nle-Lys-Arg-Arg-AMC as substrate preincubated for 3 mins followed by substrate addition by fluorescence spectrophotometer
[2] = system: Dengue virus; experiment: Inhibition of DENV2 NS2B-NS3 protease assessed as residual activity at 16 uM using Benzoyl-Nle-Lys-Arg-Arg-AMC as substrate preincubated for 3 mins followed by substrate addition by fluorescence spectrophotometer
[3] = system: dengue virus type 2; experiment: Inhibition of DENV2 NS2B-NS3 protease assessed as residual activity up to 200 uM using Benzoyl-Nle-Lys-Arg-Arg-AMC as substrate preincubated for 3 mins followed by substrate addition by fluorescence spectrophotometer
[4] = Inhibition of DENV2 NS2B-NS3 protease using Benzoyl-Nle-Lys-Arg-Arg-AMC as substrate preincubated for 3 mins followed by substrate addition by fluorescence spectrophotometer; parameters: species or system Dengue virus
In short: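 Plasmid-expressed DENV-2 NS2B-NS3 protease was assayed at 37 °C, pH 9.0 (50 mM Tris-HCl, 10 mM NaCl, 20% glycerol, 1 mM CHAPS, 0.04% NaN3). Inhibitor at graded concentrations was preincubated 3 min before 33 µM substrate was added, and fluorescence was read at 356/438 nm. IC50 was derived from remaining activity (vehicle = 100%) versus concentration, as the mean of triplicates.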

[5] = Cytotoxicity against human HuH7 cells after 48 hrs by cell-titer glo luminescent viability assay; format: cell-based, Huh-7
[6] = system: dengue virus type 2; experiment: Antiviral activity against DENV2 infected Vero E6 cells assessed as reduction in viral titer after 48 hrs by plaque assay; format: functional, Vero C1008; settings: Huh-7, 48 h, in the assay text read “Huh-7” for “Vero E6”
In short: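 Huh-7 cells (10^4/well) were infected with wild-type DENV-2 at MOI 1. Non-toxic compound concentrations were added 1 h later, and cells were incubated 48 h at 37 °C, in triplicate. Virus yield in the supernatant was titred on Vero E6 cells with 10^-1 to 10^-6 dilutions, 7-day plaque development, formaldehyde fixation and crystal violet staining. Titer reduction was judged against an untreated control.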

[7] = system: dengue virus type 2; experiment: Inhibition of DENV2 NS2B-NS3 protease assessed as residual activity at 15 uM using Benzoyl-Nle-Lys-Arg-Arg-AMC as substrate preincubated for 3 mins followed by substrate addition by fluorescence spectrophotometer
[8] = system: Dengue virus; experiment: Inhibition of DENV2 NS2B-NS3 protease assessed as residual activity at 20 uM using Benzoyl-Nle-Lys-Arg-Arg-AMC as substrate preincubated for 3 mins followed by substrate addition by fluorescence spectrophotometer

SMILES: O=C1[C@@H]2CCCN2[C@H](c2ccc(Cl)cc2)N1c1ccc([N+](=O)[O-])cc1
- Activity [3]: > 50%

SMILES: O=C1[C@@H]2CCCN2CN1c1ccc([N+](=O)[O-])cc1
- Activity [2]: 61%

SMILES: O=C1[C@@H]2CCCN2[C@@H](c2ccc([N+](=O)[O-])cc2)N1c1ccc([N+](=O)[O-])cc1
- IC50 [4]: 1.2 µM
- CC50 at 48 h [5]: > 100 µM
- EC50 [6]: 39.4 µM
- Activity [7]: 32%

SMILES: CSCC[C@H](N)C(=O)N1CCC[C@H]1C(=O)Nc1ccc([N+](=O)[O-])cc1 (H-Met-Pro-pNA)
- IC50 [4]: 1.2 µM
- CC50 at 48 h [5]: > 100 µM
- EC50 [6]: 38.7 µM

SMILES: O=C1[C@@H]2CCCN2[C@@H](Cc2ccccc2)N1c1ccc([N+](=O)[O-])cc1
- Activity [8]: 58%

SMILES: O=C1[C@@H]2CCCN2[C@@H](Cc2ccc([N+](=O)[O-])cc2)N1c1ccc([N+](=O)[O-])cc1
- Activity [3]: > 50%

SMILES: O=C1[C@@H]2CCCN2[C@@H](c2ccc(Cl)cc2)N1c1ccc([N+](=O)[O-])cc1
- Activity [3]: > 50%

SMILES: O=C1[C@@H]2CCCN2[C@@H](c2ccc(C(F)(F)F)cc2)N1c1ccc([N+](=O)[O-])cc1
- Activity [3]: > 50%

SMILES: COc1ccc([C@H]2N(c3ccc([N+](=O)[O-])cc3)C(=O)[C@@H]3CCCN32)cc1
- Activity [3]: > 50%

SMILES: O=C1[C@@H]2CCCN2[C@H](c2ccc(C(F)(F)F)cc2)N1c1ccc([N+](=O)[O-])cc1
- Activity [3]: > 50%

SMILES: O=C1[C@@H]2CCCN2[C@@H](c2cccc([N+](=O)[O-])c2)N1c1ccc([N+](=O)[O-])cc1
- Activity [3]: > 50%

SMILES: O=C1[C@@H]2CCCN2[C@H](c2ccc([N+](=O)[O-])cc2)N1c1ccc([N+](=O)[O-])cc1
- Activity [3]: > 50%

More lines, now with the values ahead:

- Activity [1]: 33%
SMILES: O=C1[C@@H]2CCCN2[C@@H](c2ccccc2)N1c1ccc([N+](=O)[O-])cc1

- Activity [2]: 40%
SMILES: CC[C@H]1N(c2ccc([N+](=O)[O-])cc2)C(=O)[C@@H]2CCCN21

- Activity [3]: > 50%
SMILES: CC(C)c1ccc([C@H]2N(c3ccc([N+](=O)[O-])cc3)C(=O)[C@@H]3CCCN32)cc1

- Activity [2]: 66%
SMILES: CC(C)[C@H]1N(c2ccc([N+](=O)[O-])cc2)C(=O)[C@@H]2CCCN21

- Activity [2]: 58%
SMILES: C[C@H]1N(c2ccc([N+](=O)[O-])cc2)C(=O)[C@@H]2CCCN21

Reference: ChEMBL document CHEMBL4041495, “Identification of fused bicyclic derivatives of pyrrolidine and imidazolidinone as dengue virus-2 NS2B-NS3 protease inhibitors” (Eur J Med Chem, 2017)
